Test results published in PubChem BioAssay.
Inconclusive results are not listed. Active and inactive are the calls of the source.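 How the source made its calls, unless noted: active means viability increase at or above a cutoff of the median across tested compounds plus 3 SD (cut at about 8.5% in these data, passing the limit was not always enough); inconclusive means some gains above the cutoff, reason not given; inactive means the rest.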

Experiments:
[1] = S. cerevisiae growth inhibition in permissive medium (OD615), pilot counter-assay for S. cerevisiae lifespan shortening project, permissive growth control (AID 705;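 active means growth inhibition above 25% in both replicates, a cutoff set 3 SD above the mean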); conditions: OD615, 24 h, at 10 µM, hits give high values
How it was run: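 System: engineered DeaD yeast; Medium: permissive raffinose/galactose medium; Compound dosing: 10 µM single dose, 0.25% DMSO; Incubation: 4 h cell pre-growth, 24 h exposure at 30 °C; Technique: OD at 615 nm; Evaluation: growth inhibition from lowered OD615 after 24 h.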

[2] = S. cerevisiae growth inhibition in restrictive medium, OD615, pilot screen, restrictive growth control, yeast lifespan reduction project (AID 706;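 active means growth inhibition above a set limit, 3 SD over mean compound inhibition, in both replicates, cut at about 43% in these data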;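 further: modified DeaD lifespan yeast strain shifted to restrictive glucose medium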); conditions: OD615, 48 h, at 10 µM, hits give high values
How it was run: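 Material: modified S. cerevisiae; buffer or medium: CSMM-D glucose medium; doses: one concentration, 10 µM final, 0.25% DMSO; incubation: 48 h compound exposure at 30 °C; detection: optical density at 615 nm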

[3] = doxorubicin toxicity protection in MRP-1 cells – H69AR cells, CellTiter-Glo, duplicate, MRP-1 activator project, pilot screen (AID 807); conditions: H69AR viability with doxorubicin, CellTiter-Glo luminescence; at 10 µM; hits give high values;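 further: compound pretreatment 18-22 h then 72 h combined with doxorubicin; 0% = doxorubicin alone and 100% = vehicle without doxorubicin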
[4] = viability of HCT116 without oncogenic beta-catenin – human colon tumor cells, pilot screen (AID 823;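 active means cell viability at or below a set limit in both duplicate runs, the limit being the all-compound median minus 4 SD, cut at about 23% in these data, passing the limit was not always enough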;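 further: 0% = wells killed by 20 µM Hyamine and 100% = untreated DMSO cell wells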); conditions: HCT116 beta-catenin knockout viability, CellTiter-Glo, 60 h; at 10 µM; hits give low values
[5] = viability of PTEN-null HCT116 cells – cell-based, HCT116 clonal line, CellTiter-Glo, pilot screen (AID 824;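 active means viability at or below 27.92% in each of two runs, the all-compound median minus 4 SD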;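 further: 0% = 20 µM Hyamine control and 100% = vehicle cell control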); conditions: HCT116 PTEN-deleted viability, 60 h, at 10 µM, hits give low values
[6] = RAM pathway blockade in budding yeast – dse1pr::URA3 reporter, 5-FOA selection, pilot screen (AID 869;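 active means inhibition over a set limit, the all-compound mean plus 3 SD, in both replicate runs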;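 further: 0% = DMSO wells with no growth and 100% = 10 µM 1-NA-PP1 with full growth; RAM network block rescues cells from 5-FOA so hits raise OD615 growth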); conditions: S. cerevisiae dse1pr::URA3 5-FOA growth, OD615, 2 d; at 10 µM; hits give high values; strain carries analog-sensitive mutant Cbk1 kinase
[7] = RAM signaling pathway blockade in yeast – S. cerevisiae, Pdr1DBD-CYC8 efflux-inhibited sensitized strain, primary screen (AID 1298;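 active means RAM network inhibition above 8.4% in each of two replicates, 3 SD over the compound average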;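 further: 0% = DMSO untreated cells without growth and 100% = 10 µM 1-NA-PP1 full growth; higher means more yeast growth rescued from 5-FOA killing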); conditions: S. cerevisiae cbk1-as DSE1-URA3 strain, 5-FOA growth OD615, 2 d; at 50 µM; hits give high values

COc1ccc2[nH]cc(CCNC(=O)C3CCCNC3=O)c2c1 (configuration not stated)
inactive: growth inhibition [1] -14.6% | growth inhibition [2] -16.5% | viability increase [3] -1.57% | viability [4] 104% | viability [5] 102% | inhibition [6] 0.15% | RAM network inhibition [7] 2.98%

O=C(CCn1c(=O)oc2ccccc21)Nc1ccc2c(c1)OCCO2
inactive: growth inhibition [1] -3.18% | growth inhibition [2] -9.54% | viability increase [3] -3.68% | viability [4] 103% | viability [5] 96% | inhibition [6] 1.88% | RAM network inhibition [7] 3.61%

COc1ccc(NC(=O)Nc2c(C)n(C)n(-c3ccccc3)c2=O)cc1
inactive: growth inhibition [1] 1.73% | growth inhibition [2] 2.85% | viability increase [3] -2.06% | viability [4] 103% | viability [5] 97.9% | inhibition [6] 0.655% | RAM network inhibition [7] 1.34%

COc1ccc(N2CCN(C3CC(=O)N(C)C3=O)CC2)cc1 (configuration not stated)
inactive: growth inhibition [1] -3.33% | growth inhibition [2] 2.79% | viability increase [3] -0.79% | viability [4] 103% | viability [5] 100% | inhibition [6] 1.95% | RAM network inhibition [7] 4.13%

COc1ccc(CCNC(=O)Cc2cc(=O)[nH]c(=O)[nH]2)cc1OC
inactive: growth inhibition [1] 6.42% | growth inhibition [2] 3% | viability increase [3] -0.97% | viability [4] 96.7% | viability [5] 97.6% | inhibition [6] 1.35% | RAM network inhibition [7] 1.23%

COC(=O)C1(C)Nc2ccccc2C(=O)N1c1ccccc1OC (configuration not stated)
inactive: growth inhibition [1] -17% | growth inhibition [2] -23.6% | viability increase [3] -0.77% | viability [4] 103% | viability [5] 88.5% | inhibition [6] 1.97% | RAM network inhibition [7] 5.8%

Cc1cc2cc(CNC(=O)Cc3cccs3)ccc2n1C
inactive: growth inhibition [1] -14.6% | growth inhibition [2] 3.17% | viability increase [3] -4.96% | viability [4] 74.9% | viability [5] 69% | inhibition [6] 3.38% | RAM network inhibition [7] 8.91%

O=C1C(C=NCc2cccnc2)=C(O)c2ccccc21
inactive: growth inhibition [1] -6.25% | growth inhibition [2] -0.095% | viability increase [3] -2.11% | viability [4] 94.1% | viability [5] 93.4% | inhibition [6] 1.67% | RAM network inhibition [7] 2.36%

O=C(NCC1OCCc2ccccc21)c1ccco1 (configuration not stated)
inactive: growth inhibition [1] -13.7% | growth inhibition [2] -8.18% | viability increase [3] -3.72% | viability [4] 94.5% | viability [5] 96.5% | inhibition [6] 1.16% | RAM network inhibition [7] 6.11%

CCN1CCN(C(C(=O)NC2CCCC2)c2ccc(Cl)cc2)CC1 (configuration not stated)
inactive: growth inhibition [1] -14.8% | growth inhibition [2] 0.47% | viability increase [3] -4.44% | viability [4] 93.9% | viability [5] 93.1% | inhibition [6] 1.02% | RAM network inhibition [7] 3.71%

O=C(OCC(=O)N1CCN(C(=O)c2ccco2)CC1)c1sc2ccccc2c1Cl
inactive: growth inhibition [1] -14.3% | growth inhibition [2] -20.1% | viability increase [3] -2.74% | viability [4] 96.3% | viability [5] 102% | inhibition [6] 0.845% | RAM network inhibition [7] 5.57%

CNc1nc(SCC(=O)OC)nc(N2CCOCC2)n1
inactive: growth inhibition [1] -11.7% | growth inhibition [2] -14.8% | viability increase [3] -1.78% | viability [4] 93.9% | viability [5] 89.3% | inhibition [6] 1.14% | RAM network inhibition [7] 3.47%

O=C(NCC1CCCO1)c1nnc(Cc2ccc(F)cc2)o1 (configuration not stated)
inactive: growth inhibition [1] -12.6% | growth inhibition [2] 10.5% | viability increase [3] -0.18% | viability [4] 98.4% | viability [5] 99.4% | inhibition [6] 0.085% | RAM network inhibition [7] 1.47%

Cc1cccc(NC(=O)C2CCCN(S(=O)(=O)c3cccc4cccnc34)C2)c1 (configuration not stated)
inactive: growth inhibition [1] -13.1% | growth inhibition [2] -9.72% | viability increase [3] -1.92% | viability [4] 87.2% | viability [5] 74.6% | inhibition [6] 2.15% | RAM network inhibition [7] 3.91%

CCCOc1ccc(N2CC(C(=O)Nc3ccccc3OC)CC2=O)cc1 (configuration not stated)
inactive: growth inhibition [1] -15.6% | growth inhibition [2] -6.16% | viability increase [3] 0.54% | viability [4] 105% | viability [5] 93.7% | inhibition [6] 0.11% | RAM network inhibition [7] 2.24%

Cc1cc(Nc2ccc(F)cc2C)n2nc(C)nc2n1
inactive: growth inhibition [1] -2.58% | growth inhibition [2] -5.02% | viability increase [3] -1.42% | viability [4] 101% | viability [5] 98.7% | inhibition [6] 2.01% | RAM network inhibition [7] 5.08%

Cc1ccc(-c2nnc3ccc(SC(C)C(=O)O)nn23)cc1 (configuration not stated)
active: growth inhibition [2] 60.9%
inactive: growth inhibition [1] 13.9% | viability increase [3] -1.29% | viability [4] 99.1% | viability [5] 97.8% | inhibition [6] 2.31% | RAM network inhibition [7] 3.9%

CCOC(=O)Cn1nc(C)c(-c2ccccc2)c1N
inactive: growth inhibition [1] -23.1% | growth inhibition [2] -5.69% | viability increase [3] -1.41% | viability [4] 97.4% | viability [5] 95.2% | inhibition [6] 1.26% | RAM network inhibition [7] 2.61%

Cc1ccc2oc(Nc3nc(C)cc(C)n3)nc2c1
inactive: growth inhibition [1] -6.34% | growth inhibition [2] 13.1% | viability increase [3] 0.49% | viability [4] 102% | viability [5] 94.8% | inhibition [6] 1.01% | RAM network inhibition [7] 0.61%

COc1cccc(C2CC(c3ccc(Cl)cc3Cl)n3nc(N)nc3N2)c1 (configuration not stated)
inactive: growth inhibition [1] -1.58% | growth inhibition [2] 18.6% | viability increase [3] 4.01% | viability [4] 90.8% | viability [5] 90.8% | inhibition [6] 1.79% | RAM network inhibition [7] 8.01%

Cc1ccc(OCC(=O)n2nc(C)cc2C)c(Br)c1
inactive: growth inhibition [1] -17.8% | growth inhibition [2] -0.465% | viability increase [3] -2.35% | viability [4] 93.9% | viability [5] 94.3% | inhibition [6] 0.89% | RAM network inhibition [7] 0.1%

Cc1ccc(C(=O)CC2(O)C(=O)N(C)c3ccccc32)o1 (configuration not stated)
inactive: growth inhibition [1] -7.12% | growth inhibition [2] -13.5% | viability increase [3] -2.33% | viability [4] 99.3% | viability [5] 96.2% | inhibition [6] 0.645% | RAM network inhibition [7] 1.32%

O=C(c1cccc(F)c1)N1CCN=C1SCc1cccnc1
inactive: growth inhibition [1] -2.18% | growth inhibition [2] 8.84% | viability increase [3] -0.35% | viability [4] 102% | viability [5] 96.3% | inhibition [6] 0.32% | RAM network inhibition [7] 0.89%

Cn1c(C(=O)N2CCN(C3CCCCC3)CC2)cc2c(=O)n(C)c3ccccc3c21
inactive: growth inhibition [1] -0.185% | growth inhibition [2] 4.76% | viability increase [3] -1.32% | viability [4] 105% | viability [5] 101% | inhibition [6] 1.2% | RAM network inhibition [7] 0.21%

CCOC(=O)Cn1c(=NC(=O)CSC(C)=O)sc2ccccc21
inactive: growth inhibition [1] 0% | growth inhibition [2] 8.74% | viability increase [3] -4.54% | viability [4] 105% | viability [5] 106% | inhibition [6] 0.465% | RAM network inhibition [7] 4.02%

COc1ccc(C(=O)c2coc3ccc(O)c(CN4CCOCC4)c23)cc1
inactive: growth inhibition [1] -5.46% | growth inhibition [2] -12% | viability increase [3] -4.42% | viability [4] 77.2% | viability [5] 80.3% | inhibition [6] 1.79% | RAM network inhibition [7] -1.13%

Cc1cccc(NC(=O)CN(C)S(=O)(=O)c2cccc3cccnc23)c1
inactive: growth inhibition [1] 2.15% | growth inhibition [2] -0.265% | viability increase [3] 1.15% | viability [4] 96.5% | viability [5] 96.1% | inhibition [6] 0.01% | RAM network inhibition [7] -0.41%

Cc1ccc(-n2ncc3c(=O)[nH]c(SCC(=O)N4CCC(C)CC4)nc32)cc1C
inactive: growth inhibition [1] -0.265% | growth inhibition [2] -3.58% | viability increase [3] -5.08% | viability [4] 89% | viability [5] 85.3% | inhibition [6] 1.89% | RAM network inhibition [7] 2.86%

COc1ccc(OCC(O)CN2CCCCC2)cc1 (configuration not stated)
inactive: growth inhibition [1] -7.21% | growth inhibition [2] -11.1% | viability increase [3] -1.52% | viability [4] 95% | viability [5] 101% | inhibition [6] 1.59% | RAM network inhibition [7] 0.52%

Cc1ccc(S(=O)(=O)Cc2ccc(C(=O)N3CCN(c4ccc(F)cc4)CC3)o2)cc1
inactive: growth inhibition [1] -9.22% | growth inhibition [2] -15.2% | viability increase [3] -6.28% | viability [4] 33% | inhibition [6] 0.575% | RAM network inhibition [7] 4.81%
active: viability [5] 23.3%

CCOCCn1c(COc2ccccc2)nc2ccccc21
inactive: growth inhibition [1] -6.72% | growth inhibition [2] 1.93% | viability increase [3] -2.53% | viability [4] 83.8% | viability [5] 81.9% | inhibition [6] 1.88% | RAM network inhibition [7] 6.89%

CCOCCCNC(=O)C(NC(=O)c1ccc2c(c1)OCO2)c1ccc(OC)cc1 (configuration not stated)
inactive: growth inhibition [1] -12.5% | growth inhibition [2] -24.3% | viability increase [3] -2% | viability [4] 101% | viability [5] 96.3% | inhibition [6] 1.6% | RAM network inhibition [7] 3.11%

CCC(C)NC(=O)c1c(-c2cc(Cl)c(OC)c(Cl)c2)noc1C (configuration not stated)
inactive: growth inhibition [1] -15% | growth inhibition [2] -11.9% | viability increase [3] 0.42% | viability [4] 96.7% | viability [5] 93% | inhibition [6] 0.895% | RAM network inhibition [7] 5.69%

COc1cccc(N2CCN(C3CC(=O)N(c4ccc(Cl)cc4)C3=O)CC2)c1 (configuration not stated)
inactive: growth inhibition [1] -8.98% | growth inhibition [2] -2.62% | viability increase [3] -0.33% | viability [4] 96.2% | viability [5] 91.6% | inhibition [6] 0.57% | RAM network inhibition [7] 5.46%

CCCn1c(-c2ccc(OC)cc2)nc2ccccc21
inactive: growth inhibition [1] -16.6% | growth inhibition [2] -12.9% | viability increase [3] -0.51% | viability [4] 74.4% | viability [5] 71.9% | inhibition [6] 2.18% | RAM network inhibition [7] 7.97%

COc1ccc(NC(=O)CSc2nnc(Cn3c(=O)sc4ccccc43)n2C)cc1
inactive: growth inhibition [1] -3.85% | growth inhibition [2] 7.49% | viability increase [3] -4.99% | viability [4] 111% | viability [5] 98.4% | inhibition [6] 2.43% | RAM network inhibition [7] 1.51%
